The source of these data is ChEMBL document CHEMBL3259570, “4-([1,2,4]Triazolo[1,5-a]pyridin-6-yl)-5(3)-(6-methylpyridin-2-yl)imidazole and -pyrazole derivatives as potent and selective inhibitors of transforming growth factor-β type I receptor kinase” (Bioorg Med Chem, 2014).

Data set [1] concerns Plasma. The data set is described as follows: Drug level in rat plasma treated with [14C]-EW-7197, po by LC-MS analysis. Format: ADME, organism-based. Conditions: in vivo.
A short description of data set [2]: Drug level in rat feces treated with [14C]-EW-7197, po by LC-MS analysis. Type of data set: ADME, organism-based. The note with it: in vivo.
The nature of data set [3]: Drug level in rat urine treated with [14C]-EW-7197, po by LC-MS analysis. Type of data set: ADME, organism-based. The note with it: in vivo.
Data set [4] in a line: Retention time of the compound in rat bile treated with [14C]-EW-7197, po by LC-MS analysis. Format: ADME, organism-based.
Another data set deals with T1, TGF-beta receptor type-1 (Homo sapiens, UniProt P36897).
T1 sequence (P36897 whole entry): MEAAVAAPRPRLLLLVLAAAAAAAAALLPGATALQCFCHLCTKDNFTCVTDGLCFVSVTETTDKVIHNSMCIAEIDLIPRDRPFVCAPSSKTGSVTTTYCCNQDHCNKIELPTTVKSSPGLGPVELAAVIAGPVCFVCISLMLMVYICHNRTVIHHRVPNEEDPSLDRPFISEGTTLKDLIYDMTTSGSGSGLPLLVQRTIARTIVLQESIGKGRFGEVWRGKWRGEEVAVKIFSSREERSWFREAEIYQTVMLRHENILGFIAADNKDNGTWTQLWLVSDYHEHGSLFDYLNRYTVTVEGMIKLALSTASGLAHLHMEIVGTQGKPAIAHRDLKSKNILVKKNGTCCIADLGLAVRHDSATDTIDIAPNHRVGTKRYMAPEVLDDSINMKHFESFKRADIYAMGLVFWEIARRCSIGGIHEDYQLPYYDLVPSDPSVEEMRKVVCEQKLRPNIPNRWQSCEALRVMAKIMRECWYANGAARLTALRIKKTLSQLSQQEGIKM
Briefly: Inhibition of GST-fused recombinant human ALK5 expressed in baculovirus-infected insect Sf9 cells using casein as substrate by radioisotope-based assay.

For a further data set, the species on record is Homo sapiens. Briefly: Selectivity index, ratio of IC50 for recombinant human p38-alpha to IC50 for GST-fused recombinant human ALK5. In outline:
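Ratio of p38α IC50 to ALK5 IC50. ALK5 was a human recombinant GST-fusion protein expressed in Sf9 insect cells via baculovirus. p38α was […] human recombinant protein expressed in E. coli and purified on Ni-NTA agarose. Both were run in a radioisotopic ³³P protein kinase assay (³³PanQinase), with casein as the ALK5 substrate and ATF2 as the p38α substrate.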

For data set [5], the target named is Mitogen-activated protein kinase 14 (Homo sapiens, UniProt Q16539). The data set is described as follows: Inhibition of recombinant human p38-alpha expressed in Escherichia coli using ATF2 as substrate by radioisotope-based assay.
Data set [6] can be described thus: Drug level in rat bile treated with [14C]-EW-7197, po by LC-MS analysis. Format: ADME, organism-based. The note with it: in vivo.
Data set [7] can be described thus: Retention time of the compound in rat urine treated with [14C]-EW-7197, po by LC-MS analysis. Format: ADME, organism-based.
Data set [8] has as its system Plasma. The data set is described as follows: Retention time of the compound in rat plasma treated with [14C]-EW-7197, po by LC-MS analysis. Type of data set: ADME, organism-based.
Data set [9] deals with T2, TGF-beta receptor type-1 (Homo sapiens) (UniProt P36897).
T2 sequence (whole entry): T1 sequence (P36897 whole entry)
The data set is described as follows: Potency index, ratio of SB-505124 IC50 to compound IC50 for GST-fused recombinant human ALK5 expressed in baculovirus-infected insect Sf9 cells.

Data set [10] deals with Plasma. Briefly: Drug metabolism in po dosed rat plasma assessed as formation of (4-([1,2,4]triazolo[1,5-a]pyridin-6-yl)-5-(6-methylpyridin-2-yl)-1H-imidazol-2-yl)methanol by LC-MS analysis. The note with it: in vivo. Type of data set: ADME, organism-based.
Data set [11] in a line: Drug metabolism in po dosed rat feces assessed as formation of 4-([1,2,4]triazolo[1,5-a]pyridin-6-yl)-5-(6-methylpyridin-2-yl)-1H-imidazole-2-carbaldehyde by LC-MS analysis. Type of data set: ADME, organism-based. Conditions: in vivo.
Data set [12] is described as follows: Drug metabolism in po dosed rat urine assessed as formation of 4-([1,2,4]triazolo[1,5-a]pyridin-6-yl)-5-(6-methylpyridin-2-yl)-1H-imidazol-2-ol by LC-MS analysis. Type of data set: ADME, organism-based. The note with it: in vivo.
Data set [13] in a line: Drug metabolism in po dosed rat urine assessed as formation of (4-([1,2,4]triazolo[1,5-a]pyridin-6-yl)-5-(6-methylpyridin-2-yl)-1H-imidazol-2-yl)methanol by LC-MS analysis. Format: ADME, organism-based. Conditions: in vivo.
Data set [14] in a line: Drug metabolism in po dosed rat urine assessed as formation of 4-([1,2,4]triazolo[1,5-a]pyridin-6-yl)-5-(6-methylpyridin-2-yl)-1H-imidazole-2-carboxylic acid by LC-MS analysis. Conditions: in vivo. Type of data set: ADME, organism-based.
The nature of data set [15]: Drug metabolism in po dosed rat bile assessed as formation of 4-([1,2,4]triazolo[1,5-a]pyridin-6-yl)-5-(6-methylpyridin-2-yl)-1H-imidazole-2-carboxylic acid by LC-MS analysis. Format: ADME, organism-based. Conditions: in vivo.
Data set [16] relates to Plasma. The data set is described as follows: Drug metabolism in po dosed rat plasma assessed as formation of 4-([1,2,4]triazolo[1,5-a]pyridin-6-yl)-5-(6-methylpyridin-2-yl)-1H-imidazole-2-carbaldehyde by LC-MS analysis. The note with it: in vivo. Format: ADME, organism-based.
Data set [17] can be described thus: Drug metabolism in po dosed rat feces assessed as formation of (4-([1,2,4]triazolo[1,5-a]pyridin-6-yl)-5-(6-methylpyridin-2-yl)-1H-imidazol-2-yl)methanol by LC-MS analysis. The note with it: in vivo. Format: ADME, organism-based.
Data set [18] is described as follows: Drug metabolism in po dosed rat bile assessed as formation of 4-([1,2,4]triazolo[1,5-a]pyridin-6-yl)-5-(6-methylpyridin-2-yl)-1H-imidazole-2-carbaldehyde by LC-MS analysis. The note with it: in vivo. Type of data set: ADME, organism-based.
In data set [19] the test system is Plasma. The data set is described as follows: Retention time of the compound in po dosed rat plasma by LC-MS analysis. Type of data set: ADME, organism-based. The note with it: in vivo.
Data set [20] can be described thus: Drug metabolism in po dosed rat feces assessed as formation of 4-([1,2,4]triazolo[1,5-a]pyridin-6-yl)-5-(6-methylpyridin-2-yl)-1H-imidazole-2-carboxylic acid by LC-MS analysis. Type of data set: ADME, organism-based. Conditions: in vivo.
Data set [21] deals with Plasma. Briefly: Drug metabolism in po dosed rat plasma assessed as formation of 4-([1,2,4]triazolo[1,5-a]pyridin-6-yl)-5-(6-methylpyridin-2-yl)-1H-imidazole-2-carboxylic acid by LC-MS analysis. Format: ADME, organism-based. Conditions: in vivo.

Chain of Mitogen-activated protein kinase 14 (Q16539 whole entry): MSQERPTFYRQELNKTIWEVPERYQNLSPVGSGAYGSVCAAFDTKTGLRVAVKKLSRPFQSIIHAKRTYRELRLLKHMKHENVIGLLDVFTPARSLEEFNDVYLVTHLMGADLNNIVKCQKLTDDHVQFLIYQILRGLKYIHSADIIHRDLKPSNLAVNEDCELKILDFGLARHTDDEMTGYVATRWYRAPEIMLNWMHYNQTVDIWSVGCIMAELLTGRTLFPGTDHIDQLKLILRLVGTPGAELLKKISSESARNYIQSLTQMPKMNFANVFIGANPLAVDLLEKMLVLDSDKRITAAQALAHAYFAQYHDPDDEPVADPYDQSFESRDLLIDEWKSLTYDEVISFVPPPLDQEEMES

Turning to `Cc1cccc(-c2[nH]c(CO)nc2-c2ccc3ncnn3c2)n1`, the Drug metabolism result (with Plasma [1]; in [2]; in [3]) was “metabolite_detected” in each case. For the same compound, in data set [4], the Retention_time was found to be 53.65 min.
As usually defined, the IC50 is the point on the concentration scale where inhibition reaches its midpoint. In the case of `Cc1cccc(-c2nn(CC(=O)Nc3ccccc3F)cc2-c2ccc3ncnn3c2)n1`, the IC50 on TGF-beta receptor type-1 is 85 nM; in data set [5], over 10000 nM. For the same compound, the Ratio IC50 in the data set filed under Homo sapiens was over 118.
`Cc1cccc(-c2[nH]c(Cc3cccc(C(N)=O)c3)nc2-c2ccc3nccnc3c2)n1`: in the data set filed under Homo sapiens, the Ratio IC50 was determined as 28.
`Cc1cccc(-c2nn(CC(=O)Nc3cccc(C#N)c3)cc2-c2ccc3ncnn3c2)n1`: the IC50 at TGF-beta receptor type-1 is 27 nM; in [5], over 10000 nM. Moreover, the Ratio IC50 in the data set filed under Homo sapiens was over 370.
Take `Cc1cccc(-c2[nH]c(C=O)nc2-c2ccc3ncnn3c2)n1`: the Drug metabolism result (in data set [6]; in the data set with Plasma [1]; in data set [2]) was “metabolite_detected” throughout. This compound gave a Retention_time in data set [7] of 62.37 min.
Regarding `Cc1cccc(-c2[nH]c(CNC(=O)c3ccccc3F)nc2-c2ccc3ncnn3c2)n1`, the IC50 is 37 nM at TGF-beta receptor type-1 and over 10000 nM in data set [5]. In the data set listed under Homo sapiens, the Ratio IC50 is over 270.
The corresponding values for `Cc1cccc(-c2nn(CC(=S)Nc3ccccc3F)cc2-c2ccc3ncnn3c2)n1` are 29 nM, 5210 nM and 180.
Consider `Cc1cccc(-c2[nH]c(CNC(=O)c3cccc(C#N)c3)nc2-c2ccc3ncnn3c2)n1`, for which the IC50 is 90 nM at TGF-beta receptor type-1 and over 10000 nM in data set [5]. The Ratio IC50 in the data set listed under Homo sapiens was over 111.
Turning to `Cc1cccc(-c2[nH]c(C(=O)O)nc2-c2ccc3ncnn3c2)n1`, the Drug metabolism entry in [6], in [2] and in data set [3] was “metabolite_detected” in each case. In addition, the Retention_time in the data set on Plasma [8] stood at 24.43 min.
For the compound `Cc1cccc(-c2nn(CC(=O)Nc3ccccc3)cc2-c2ccc3ncnn3c2)n1`, the IC50 at TGF-beta receptor type-1 was 78 nM; in data set [5], over 10000 nM. In addition, the Ratio IC50 in the data set listed under Homo sapiens was over 128.
With `Cc1cccc(-c2[nH]c(CNC(=O)c3cccc(C(N)=O)c3)nc2-c2ccc3ncnn3c2)n1`, the IC50 was 106 nM at TGF-beta receptor type-1 and over 10000 nM in data set [5]. The Ratio IC50 in the data set listed under Homo sapiens is over 94.
As to `Cc1cccc(-c2nn(CC(=S)Nc3cccc(C#N)c3)cc2-c2ccc3ncnn3c2)n1`, the IC50 at TGF-beta receptor type-1 is 18 nM; in data set [5], 5110 nM. The Ratio IC50 in data set [9] came to 3; in the data set filed under Homo sapiens, 284.
As to `Cc1cccc(-c2[nH]c(CNC(=S)c3cccc(C#N)c3)nc2-c2ccc3ncnn3c2)n1`, the results for the IC50 (on TGF-beta receptor type-1; in data set [5]) were 36 nM and 1490 nM, respectively. The Ratio IC50 in the data set listed under Homo sapiens turned out to be 41.
`Cc1cccc(-c2[nH]c(O)nc2-c2ccc3ncnn3c2)n1`: in data set [3], the Drug metabolism entry was “metabolite_detected”. In [4], this compound yielded a Retention_time of 54.56 min.
Take `Cc1cccc(-c2nn(CC(=O)Nc3cccc(C(N)=O)c3)cc2-c2ccc3ncnn3c2)n1`: the figures for the concentration for half-maximal inhibition (IC50) (on TGF-beta receptor type-1; in data set [5]) were 36 nM and over 10000 nM, respectively. Moreover, in the data set filed under Homo sapiens, the Ratio IC50 was over 278.
In data set [4], `Cc1cccc(-c2[nH]c(CN)nc2-c2ccc3ncnn3c2)n1` showed a Retention_time of 68.77 min.
In the case of `Cc1cccc(-c2[nH]c(CNc3ccccc3F)nc2-c2ccc3ncnn3c2)n1` [VACTOSERTIB], the Drug metabolism entry (with Plasma [10]; in data set [11]; in data set [12]; in data set [13]; in data set [14]; in data set [15]) was “metabolite_detected” each time. The Drug metabolism result (with Plasma [16]; in [17]; in data set [18]; in data set [20]; with Plasma [21]) was “metabolite_detected” each time. The same compound showed a Retention_time with Plasma [19] of 71.53 min.
Take `Cc1cccc(-c2[nH]c(CNC(=S)c3cccc(C(N)=O)c3)nc2-c2ccc3ncnn3c2)n1`: the IC50 amounted to 22 nM at TGF-beta receptor type-1 and 2830 nM in [5]. Further, in the data set listed under Homo sapiens, the Ratio IC50 worked out at 129.
Consider `Cc1cccc(-c2[nH]c(CNC(=O)c3ccccc3)nc2-c2ccc3ncnn3c2)n1`, for which the figures for the IC50 (on TGF-beta receptor type-1; in data set [5]) were 57 nM and over 10000 nM, respectively. For the same compound, in the data set filed under Homo sapiens, the Ratio IC50 is over 175.
On the same counts, the results for `Cc1cccc(-c2[nH]c(CNC(=S)c3ccccc3)nc2-c2ccc3ncnn3c2)n1` are 48 nM, 3770 nM and 79.
The corresponding values for `Cc1cccc(-c2[nH]c(CNC(=S)c3ccccc3F)nc2-c2ccc3ncnn3c2)n1` are 27 nM, 1050 nM and 39.
